IC50, Apoptotic cell and Ratio data for nine compounds are collected here from ChEMBL document CHEMBL1145126, “Novel derivatives of benzo[b]thieno[2,3-c]quinolones: synthesis, photochemical synthesis, and antitumor evaluation” (J Med Chem, 2003).

The subject of one assay is Caco-2. In words: In vitro inhibitory effect on growth of human CaCo-2 tumor cell line. The assay is classed as functional, cell-based.
Assay [1] has as its system HBL. In words: In vitro inhibitory effect on growth of human HBL tumor cell line. In kind it is functional, cell-based.
The test system of the next assay is HeLa. In words: In vitro inhibitory effect on growth of human HeLa tumor cell line. In kind it is functional, cell-based.
Another assay deals with HEp-2. In words: In vitro inhibitory effect on growth of human Hep-2 tumor cell line. In kind it is functional, cell-based.
Another assay has as its system MCF7. In words: In vitro inhibitory effect on growth of human MCF-7 tumor cell line. In kind it is functional, cell-based.
The subject of the next assay is WI-38. In words: In vitro inhibitory effect on growth of human normal WI-38 cell line. The assay is classed as functional, cell-based.
The next assay relates to MIA PaCa-2. In words: In vitro inhibitory effect on growth of human MIAPaCa-2 tumor cell line. The assay is classed as functional, cell-based.
Another assay has as its system ME67.1. In words: In vitro inhibitory effect on growth of human ME 67.1 tumor cell line. In kind it is functional, cell-based.
A further assay relates to ME67.3. In words: In vitro inhibitory effect on growth of human ME 67.3 tumor cell line. The assay is classed as functional, cell-based.
Assay [2] concerns Melanoma cell. In words: Percentage of apoptotic cells after treatment of Melanoma cells with 5*10e-6 M compound for 5 hr. In kind it is functional, Homo sapiens. A digest of the protocol: (§1)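 HBL melanoma cells seeded at 2 × 10^5 cells/mL, exposed after 48 h to compound for 5 h, then washed in PBS and stained with Annexin-V-FLUOS for 15 min at ambient temperature. Scored by fluorescence microscopy as apoptotic (green) cells over total cells.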

Assay [3] relates to HBL. In words: Effect on adhesion of Melanoma cell line (HBL) at 10*10e-5 M at 1 hr incubation time. In kind it is functional, Homo sapiens. The gist of the method: (§2)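 HBL melanoma cells exposed to compound at the stated concentration and time; cells still attached to the plastic substratum quantified by MTT test. Result given as ratio (%) of treated to control cells; one of three parallel experiments reported.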

Assay [4] relates to HBL. In words: Effect on adhesion of Melanoma cell line (HBL) at 10*10e-5 M at 24 hr incubation time. In kind it is functional, Homo sapiens. The gist of the method: as §2
Assay [5] relates to HBL. In words: Effect on adhesion of Melanoma cell line (HBL) at 10*10e-5 M at 2 hr incubation time. The assay is classed as functional, Homo sapiens. The gist of the method: as §2
The subject of assay [6] is HBL. In words: Effect on adhesion of Melanoma cell line (HBL) at 10*10e-5 M at 3h incubation time. The assay is classed as functional, Homo sapiens. The gist of the method:
as §2

In assay [7] the test system is HBL. In words: Effect on adhesion of Melanoma cell line (HBL) at 5*10e-6 M at 1 hr incubation time. In kind it is functional, Homo sapiens. A digest of the protocol: as §2
For assay [8], the system named is HBL. In words: Effect on adhesion of Melanoma cell line (HBL) at 5*10e-6 M at 24 hr incubation time. In kind it is functional, Homo sapiens. A digest of the protocol: as §2
Assay [9] has as its system HBL. In words: Effect on adhesion of Melanoma cell line (HBL) at 5*10e-6 M at 3h incubation time. The assay is classed as functional, Homo sapiens. The gist of the method:
as §2

Assay [10] relates to Melanoma cell. In words: Percentage of apoptotic cells after treatment of Melanoma cells with 1*10e-5 M compound for 5 hr. The assay is classed as functional, Homo sapiens. A digest of the protocol:
as §1

In assay [11] the test system is Melanoma cell. In words: Percentage of apoptotic cells after treatment of Melanoma cells with 1*10e-6 M compound for 5 hr. In kind it is functional, Homo sapiens. The gist of the method:
as §1

Assay [12] deals with HBL. In words: Effect on adhesion of Melanoma cell line (HBL) at 5*10e-6 M at 2 hr incubation time. The assay is classed as functional, Homo sapiens. The gist of the method: as §2

A word on the IC50: it is the concentration that inhibits the measured activity by half. The low end stands for greater potency, the high end for weaker potency. As to `CN(C)CCCn1c(=O)c2sc3cc([N+](=O)[O-])ccc3c2c2ccccc21`, the half-maximal inhibitory concentration (IC50) was found to be 790 nM in the assay on Caco-2; 1200 nM in the assay on HBL [1]; 1000 nM in the assay on HeLa; 3540 nM in the assay on HEp-2; 5800 nM with MCF7; 2400 nM with WI-38. This compound registered an IC50 in the assay on MIA PaCa-2 of 1250 nM.

For `CN(C)CCCN(C(=O)c1ccc2c(c1)sc1c(O)nc3ccccc3c12)c1ccccc1`, the IC50 in the assay on Caco-2 was 4790 nM; in the assay on HBL [1], 670 nM; in the assay on HeLa, 34700 nM; in the assay with HEp-2, 3160 nM; in the assay with MCF7, 19500 nM; in the assay with WI-38 it was 10000 nM. Also, in the assay with MIA PaCa-2, half-maximal inhibition (IC50) was put at 4790 nM.

Turning to `COc1ccc2c(c1)sc1c(=O)n(CCCN(C)C)c3ccccc3c12`, the IC50 is 470 nM in the assay with Caco-2; 1580 nM with HBL [1]; 850 nM in the assay with HeLa; 2960 nM with HEp-2; 2200 nM in the assay on MCF7; 2300 nM in the assay on WI-38. Besides, in the assay on MIA PaCa-2, the half-maximal inhibitory concentration (IC50) stood at 510 nM.

Regarding `CN(C)CCCNC(=O)c1ccc2c(c1)sc1c(O)nc3ccccc3c12`, the 50% inhibitory concentration (IC50) in the assay on Caco-2 was 3800 nM; in the assay with HBL [1] it was 1000 nM; in the assay on HeLa it was 6300 nM; in the assay on HEp-2, 6600 nM; with MCF7, 10000 nM; with WI-38 it was 4400 nM. Besides, half-maximal inhibition in the assay with MIA PaCa-2 (IC50) was put at 6600 nM.

Turning to `CN(C)CCCn1c(=O)c2sc3cc(F)ccc3c2c2ccccc21`, the IC50 was 980 nM in the assay on Caco-2; 3980 nM with HBL [1]; 650 nM in the assay on HeLa; 3160 nM with HEp-2; 4600 nM in the assay on MCF7; 2900 nM with WI-38. In addition, in the assay with MIA PaCa-2, the IC50 was 2500 nM.

As for `Cc1ccc2c(c1)sc1c(=O)n(CCCN(C)C)c3ccccc3c12`, the half-inhibitory concentration (IC50) was 1700 nM in the assay with Caco-2; 1100 nM in the assay with HBL [1]; 1000 nM in the assay with HeLa; 3630 nM in the assay with HEp-2; 4500 nM in the assay with MCF7; 2450 nM in the assay with WI-38. The compound further displayed an IC50 in the assay on MIA PaCa-2 of 1100 nM.

`CN(C)CCCn1c(=O)c2sc3ccccc3c2c2ccccc21`: the IC50 with Caco-2 was determined as 620 nM; with HBL [1] it was 580 nM; in the assay on HeLa, 2500 nM; in the assay on HEp-2 it was 3630 nM; in the assay on MCF7, 4270 nM; with WI-38 it was 4500 nM. Moreover, the half-inhibitory concentration (IC50) in the assay with MIA PaCa-2 was 1400 nM.

Turning to `COC(=O)c1ccc2c(c1)sc1c(=O)n(CCCN(C)C)c3ccccc3c12`, the IC50 was 470 nM with Caco-2; 350 nM with HBL [1]; 1300 nM in the assay with HeLa; 650 nM with HEp-2; 590 nM in the assay with MCF7; 1600 nM in the assay with WI-38. Moreover, the midpoint of inhibition in the assay with MIA PaCa-2, the IC50, lay at 1000 nM.

Regarding `CN(C)CCCn1c(=O)c2sc3cc(C(=O)Nc4ccccc4)ccc3c2c2ccccc21`, the half-maximal inhibitory concentration (IC50) is 490 nM in the assay with Caco-2; 10 nM in the assay on HBL [1]; 2800 nM in the assay with HeLa; 1770 nM with HEp-2; 790 nM in the assay on ME67.1; 190 nM in the assay with ME67.3. The half-maximal inhibitory concentration (IC50) in the assay on MCF7 was 2630 nM; with WI-38 it was 2300 nM; in the assay with MIA PaCa-2 it was 1000 nM. Further, the Apoptotic cell stood at 29% in the assay with Melanoma cell [2], 35% with Melanoma cell [10] and 9% with Melanoma cell [11]. Moreover, the Ratio in the assay on HBL [3] is given as 87%; in the assay with HBL [4] it was 28%; in the assay on HBL [5] it was 87%; in the assay on HBL [6] it was 81%; in the assay on HBL [7], 90%; in the assay on HBL [8], 62%. Moreover, the Ratio amounted to 95% in the assay on HBL [9] and 98% with HBL [12].
